Experiment: Toxicity liver stage against HepG2, at 10uM
Type: cell-based
Parameters: test concentration 10 uM, cell line HepG2-A16-CD81EGFP
Settings: human, HepG2-A16-CD81EGFP cells; read-out: INHIBITION
How it was run: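 Uninfected HepG2-A16-CD81EGFP cells, 3 × 10^3 per well, 1536-well, plated on prespotted compound at 10 μM final, parasite-free screening media added to match infected plates; puromycin 10 μM positive, DMSO 0.5% negative; run in parallel with 48 h PbLuc assay at 37 °C, 5% CO2; viability by CellTiter-Glo luminescence, normalized to controls.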

Row | SMILES | cytotoxicity at 10 µM [%]
1 | COc1ccnc(N2CCN(CC(=O)N3CCOCC3)CC2)n1 | -7.37
2 | C[C@@H](NCc1cccc(Cl)c1)c1onc(-c2ccccc2)c1C(=O)O | -4.98
3 | O=C1N[C@@H]2CCN(C(=O)c3ccccc3)[C@@H]2C(=O)N1c1ccc(F)cc1 | 7.62
4 | O=C(NCc1ccco1)c1cccc(C(=O)NCc2ccco2)n1 | 5.7
5 | Cn1cc(-c2nnc3sc(C4CC4)nn23)cn1 | -3.08
6 | CCCc1cc(=O)[nH]c2nnc(SCC(N)=O)n12 | 13.8
7 | CC1(C)OCC2(CO1)CN(C(=O)c1ccccc1Br)C2 | -7.31
8 | NC1CCc2c(ccc(=O)n2Cc2ccncc2)C1 (stereo unspecified) | -4.16
9 | CC1c2ncc(COCC3CCCC3)n2CCN1S(=O)(=O)N(C)C (stereo unspecified) | 14.6
10 | O=C(CCO)N1CCC2(CCc3ccc(-c4ccoc4)cc32)CC1 | 16.1
11 | Cn1cccc1C(=O)N1CCCC2(CCCN2S(C)(=O)=O)C1 (stereo unspecified) | 6.28
12 | Cc1cnc(N2CCC3(CC2)CC(NS(C)(=O)=O)CO3)nc1 (stereo unspecified) | 2.87
13 | Cn1cc(N2CC3(CCN(S(C)(=O)=O)C3)CC2=O)cn1 (stereo unspecified) | 9.04
14 | Cc1ccc(C)c(C(NC(=O)C2CC2)c2cccnc2)c1 (stereo unspecified) | -3.5
15 | CC(NC(=O)N1CCN(c2ccc(Cl)cc2)CC1)C(=O)N1CCSCC1 (stereo unspecified) | 25.4
16 | CNC(=O)C1Cn2ccnc2C2(CCN(CCF)CC2)O1 (stereo unspecified) | -12.6
17 | Cc1cc(C(F)(F)F)nn1CCCNC(=O)C1CCN(S(C)(=O)=O)CC1 | -4.56
18 | Cc1cc(C(=O)Nc2cnn(CC(F)(F)F)c2)nc(N(C)C)n1 | -2.89
19 | O=C(COCc1nc(-c2ccncc2)no1)N1CCOCC1 | -7.08
20 | COc1ccccc1NC(=O)c1cnc(C2CCN(C(C)=O)C2)nc1C (stereo unspecified) | 6.42
21 | Cc1ccc2nc(C(=O)N(C)[C@@H]3CC[C@@H](N4CCCC4)[C@@H]3O)cn2c1 | 1.67
22 | CC(=O)N1CCN(c2ccnc(C)n2)CC(COc2ccccc2)C1 (stereo unspecified) | -6.16
23 | CCc1cc(C(=O)N2CCCC2c2nc(O)cc(CC)n2)on1 (stereo unspecified) | -7

Row | SMILES | cytotoxicity at 10 µM [%]
24 | O=C(CS(=O)(=O)Cc1csc(-c2ccc(F)cc2)n1)NCC1CC1 | -3.06
25 | Nc1cccnc1N1CCC(O)CC1 | 2.3
26 | O=C(NCc1cc(-c2ccccc2)no1)NCC1CCCO1 (stereo unspecified) | -3.01
27 | Cc1cc(C)cc(NCCC(=O)NC2CCCCC2)c1 | 7.61
28 | CCCS(=O)(=O)NCC(O)c1c(Cl)cccc1Cl (stereo unspecified) | 7.52
29 | Cc1ccc(N2CCCN(C(=O)CCc3ccsc3)CC2)nn1 | -2.22
30 | CN1CCN(CCOc2ccc(NC(=O)c3cnc[nH]3)cc2)CC1 | 0.71
31 | Cc1ccc(CC(NC(=O)Cn2cnnn2)c2ccccn2)cc1 (stereo unspecified) | 1.72
32 | Cc1ncccc1C(=O)NC1CC(=O)N(CC(F)(F)F)C1 (stereo unspecified) | 1.2
33 | COc1ccc(-c2nc(CCNC(=O)NCC3CCOC3)co2)cc1 (stereo unspecified) | -3.1
34 | COC(=O)N1CCCC(NC(=O)NCc2csc(C)n2)C1 (stereo unspecified) | 3.93
35 | CCCNC(=O)Cn1c(C)nn(C(C)(C)C)c1=O | 4.62
36 | Cc1ccc(-n2cnnn2)cc1NCC(=O)Nc1ccccc1Cl | 7.95
37 | CS(=O)(=O)NC1CCN(C(=O)c2ccc3ccccc3c2)C1 (stereo unspecified) | -9.14
38 | CC(C)Cc1cc(NC(=O)c2ccc3[nH]nnc3c2)n(C)n1 | -7
39 | CN(C)c1nccc(CNC(=O)NCc2ccco2)n1 | -2.48
40 | CCN1CCN(Cc2nc(C)no2)CC1 | 0.978
41 | O=C(NCc1ccon1)N1CCC(n2ccc(C(F)(F)F)n2)CC1 | -0.0817
42 | O=C(NCc1cccnc1)NC1CCCN(c2ncccn2)C1 (stereo unspecified) | -2.5
43 | Cc1cnn(CC2CCCN2C(=O)CCc2c(C)nn(C)c2C)c1 (stereo unspecified) | 0.407
44 | COCC(O)CNC(=O)Nc1c(F)cc(F)cc1-c1ccccc1 (stereo unspecified) | -4.17
45 | CC(=O)N1Cc2ccccc2CC1C(=O)Nc1ccc(N(C)C)cn1 (stereo unspecified) | -1.92
46 | CCCOC1CCCN(C(=O)c2csc(S(N)(=O)=O)c2)C1 (stereo unspecified) | -5.45

Row | SMILES | cytotoxicity at 10 µM [%]
47 | CS(=O)(=O)CCNCc1ccc(OCc2ccncc2)cc1 | -134
48 | COc1ccccc1C1(CNCc2ccc([S+](C)[O-])cc2)CC1 (stereo unspecified) | 7.56
49 | COc1ccc(C)cc1C(C)NCc1cnnn1C (stereo unspecified) | 0.211
50 | Cc1csc(C(C)(C)NCC(=O)N2CCCC(C(N)=O)C2)n1 (stereo unspecified) | 5.73
51 | Cc1ccn(-c2ccc(NCc3ccnc(N4CCCCC4)c3)nn2)n1 | -0.715
52 | Cc1noc(C2CCN(C(=O)c3c(C)noc3C)CC2)n1 | 5.65
53 | CN(C)C(=O)CNC(=O)c1cc(Br)c2c(c1)OCCO2 | 16.4
54 | COc1ccc(-n2cnnc2SCC(C)(C)O)cn1 | 13.5
55 | Cc1cc(CN(C)C(=O)NC(C)c2nncn2C)no1 (stereo unspecified) | 8.79
56 | CC(C)c1nc2n(n1)CC(NCc1ccncc1)CC2 (stereo unspecified) | -13.9
57 | COCCN1CCO[C@@H]2CN(C(=O)c3ccc4[nH]ccc4c3)CC[C@@H]2C1 | -110
58 | O=C(c1ccco1)N1CC[C@@H](N2CCOCC2)[C@@H]1Cc1ccccc1 | -77
59 | CC(C)c1cc(C(=O)N2CCN(C)[C@@H]3CS(=O)(=O)C[C@@H]32)no1 | 4.14
60 | CC(=O)N1CCCN(C(=O)Nc2ccccc2N2CCOC2=O)CC1 | 0.334
61 | Cc1cc(C)n(CCCN(C)C(=O)C2COc3ccccc3C2)n1 (stereo unspecified) | -5.95
62 | COCCn1cnnc1CN(C)c1nc(N)ncc1C | -7.85
63 | COCC(=O)N1C[C@H]2CNC[C@@]2(C(=O)NCc2nc(C)cc(C)n2)C1 | 14.7
64 | O=C(NCCCO)C1(N2CCCCC2)Cc2ccccc2C1 | -3.07
65 | O=C(O)C1(n2ccc(-c3ccco3)n2)CCN(Cc2cccnc2)CC1 | -131
66 | CC(C)S(=O)(=O)N1CCC(Cc2cccc(C(=O)O)c2)C1 (stereo unspecified) | 1.31
67 | Cc1cc(CN2CCC(C(=O)O)(n3ccc(-c4ccco4)n3)CC2)on1 | -131
68 | COc1nc(C)c(C(=O)N2CCc3[nH]nc(C4CCCC4)c3C2)s1 | 7.51
69 | Cc1ccc(C2CC(=O)NCc3nc(N)sc32)cc1C (stereo unspecified) | -8.47

Row | SMILES | cytotoxicity at 10 µM [%]
70 | Cc1cnn(CC(=O)N2CCC3(CCC(=O)N(CCCO)C3)CC2)c1 | -9.44
71 | Cc1nccn1CCC1CCCCN1Cc1ccc(O)cc1Cl (stereo unspecified) | -4.23
72 | Cc1noc(C)c1CCNc1nccc(CCC(F)(F)F)n1 | -158
73 | CCC(CO)n1cnc2scc(C)c2c1=O (stereo unspecified) | -7.37
74 | CN(Cc1ccoc1)C(=O)C1CC(=O)N(Cc2ccncc2)C1 (stereo unspecified) | -0.766
75 | Cc1ccc(NCCCc2c(C)noc2C)nn1 | 8.12
76 | Cn1nccc1CNC(=O)Cn1nc(C(F)(F)F)cc1C1CC1 | -6.36
77 | NC(=O)C1(CCCc2cccnc2)CCCN(c2ncccn2)C1 (stereo unspecified) | 3.61
78 | Cc1nccn1C1CCCN(C(=O)CCOCC(F)(F)F)C1 (stereo unspecified) | -11.4
79 | CCn1ccnc1CN1CCN(CC(O)c2ccc(OC)cc2)CC1 (stereo unspecified) | -15.1
80 | CNc1snc(C)c1C(=O)N1CCC(Nc2ccc(C)nn2)CC1 | -8.27
81 | Cc1ccc(NC2CCN(C(=O)c3c(C)nn(C)c3Cl)CC2)nn1 | -11.6
82 | CSCCCN1CCCC1c1noc(C(C)C)n1 (stereo unspecified) | -12.5
83 | CC(NC(=O)CCc1ccsc1)c1ccc2c(c1)NC(=O)CO2 (stereo unspecified) | -6.16
84 | COc1ccc(C2CCCCCN2CCCNS(C)(=O)=O)cc1 (stereo unspecified) | -6.07
85 | Cc1csc(N2CCN(C(=O)c3c(C)oc(C)c3C)CC2)n1 | -14
86 | CC(=O)NC1CCCN(C(=O)NCc2ccc(-n3cccn3)cc2)C1 (stereo unspecified) | -11.8
87 | O=C(NCCc1coc(-c2ccc(F)cc2)n1)NC1CC1 | -3.24
88 | Cc1cc(OCC(=O)N2CCCC(c3nc(C)c(C)s3)C2)no1 (stereo unspecified) | -16.4
89 | Cc1nc(C(=O)N2CCCC2c2c(C)nn(C)c2Cl)ccc1C#N (stereo unspecified) | -12.8
90 | CCOC(=O)C1CCN(Cc2csc(-c3ccc(C)o3)n2)CC1 | -11.4
91 | CC(C)c1nc2n(n1)CC(NCc1nc(-c3ccccn3)no1)CC2 (stereo unspecified) | -5.08
92 | Cc1cnn(C2CCCN(C(=O)CCCNc3ncccn3)C2)c1 (stereo unspecified) | -3.27

Row | SMILES | cytotoxicity at 10 µM [%]
93 | CCc1cccc(OCC(=O)N2CCCC(n3cncn3)C2)c1 (stereo unspecified) | -7.62
94 | COc1c(C2CCCN2C(=O)c2ccnc(N(C)C)c2)c(C)nn1C (stereo unspecified) | 1.9
95 | Cc1ccccc1C(=O)N1CCOCC1CN(C)C (stereo unspecified) | -2.1
96 | CN1CCC(CN2CCC3(CCCN(Cc4ccoc4)C3)C2=O)CC1 (stereo unspecified) | -12.9
97 | Cc1ccc(C(=O)N2CCN3C[C@H](Oc4cccc(F)c4)C[C@H]3C2)cn1 | 11.2
98 | COCc1cncc2c1CCN(Cc1cccs1)C2 | -0.95
99 | O=C(Cc1ccccc1)N1CCC2(CCN2Cc2ccc(F)cc2)C1 (stereo unspecified) | 2.17
100 | O=C1[C@H]2CN(C(=O)[C@H]3CCCO3)C[C@H]2CN1CCN1CCCC1 | -3.66
101 | CN(Cc1cncnc1)Cc1cn2c(n1)CN(C1CCOC1)CC2 (stereo unspecified) | -9.36
102 | CC(C)N1CCO[C@H]2CN(C(=O)c3ccncc3F)C[C@H]21 | -146
103 | CC(C)OCc1ncn2c1CN(CCO)CCC2 | 8.37
104 | Cc1cc(CN2C[C@H]3CCC[C@@]3(COCc3csc(C)n3)C2)no1 | 11.6
105 | CN(C)C(=O)[C@H]1C[C@H]2OCC[C@H]2N(CCOc2ccc(Cl)cc2)C1 | -115
106 | CN(C)[C@@H]1CCN(C(=O)C2CCOCC2)[C@H]1Cc1ccncc1 | 1.72
107 | CCN1CC(=O)NCC12CCN(C(=O)c1ccco1)C2 (stereo unspecified) | -2.86
108 | O=C(c1cccc(F)c1)N1CCC2(CC1)CC(N1CCOCC1)C2 | -8.02
109 | O=S(=O)(N[C@@H]1CCO[C@]2(CCN(CC3CCOCC3)C2)C1)C1CC1 | -142
110 | COCCN1CCN(S(=O)(=O)C2CC2)Cc2ccc(C)nc21 | 3.38
111 | O=C1C[C@@H]2CC[C@H](CN1)N2C(=O)CCCc1ccc(Cl)cc1 | -7.05

— ChEMBL document CHEMBL4513216, “Probing the Open Global Health Chemical Diversity Library for Multistage-Active Starting Points for Next-Generation Antimalarials” (ACS Infect Dis, 2020)
